Measurements published in ChEMBL document CHEMBL1759999, “Exploration of (S)-3-aminopyrrolidine as a potentially interesting scaffold for discovery of novel Abl and PI3K dual inhibitors” (Eur J Med Chem, 2011).
Activity calls are given as the source filed them. No cut-off for these calls is given here.

Experiments:
K562 [1] = assay: Cytotoxicity against human K562 cells after 48 hrs by MTT assay; assay type: functional, cell-based; details: K562, 48 h
Method in brief: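 K562 cells grown in DMEM with 10% FBS plus penicillin and streptomycin, humidified air, 37 °C, 5% CO2. Cells seeded in 96-well plates and exposed to compounds at varying concentrations for 48 h. Viability read by MTT. IC50 derived from inhibition rates at each concentration. Values are means of three experiments.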

[2] = molecular target: Tyrosine-protein kinase ABL2 (Homo sapiens) (UniProt P42684); assay: Inhibition of Abl2 at 20 uM after 1 hr by luminescence assay
Tyrosine-protein kinase ABL2 (Homo sapiens), sequence (P42684 whole entry): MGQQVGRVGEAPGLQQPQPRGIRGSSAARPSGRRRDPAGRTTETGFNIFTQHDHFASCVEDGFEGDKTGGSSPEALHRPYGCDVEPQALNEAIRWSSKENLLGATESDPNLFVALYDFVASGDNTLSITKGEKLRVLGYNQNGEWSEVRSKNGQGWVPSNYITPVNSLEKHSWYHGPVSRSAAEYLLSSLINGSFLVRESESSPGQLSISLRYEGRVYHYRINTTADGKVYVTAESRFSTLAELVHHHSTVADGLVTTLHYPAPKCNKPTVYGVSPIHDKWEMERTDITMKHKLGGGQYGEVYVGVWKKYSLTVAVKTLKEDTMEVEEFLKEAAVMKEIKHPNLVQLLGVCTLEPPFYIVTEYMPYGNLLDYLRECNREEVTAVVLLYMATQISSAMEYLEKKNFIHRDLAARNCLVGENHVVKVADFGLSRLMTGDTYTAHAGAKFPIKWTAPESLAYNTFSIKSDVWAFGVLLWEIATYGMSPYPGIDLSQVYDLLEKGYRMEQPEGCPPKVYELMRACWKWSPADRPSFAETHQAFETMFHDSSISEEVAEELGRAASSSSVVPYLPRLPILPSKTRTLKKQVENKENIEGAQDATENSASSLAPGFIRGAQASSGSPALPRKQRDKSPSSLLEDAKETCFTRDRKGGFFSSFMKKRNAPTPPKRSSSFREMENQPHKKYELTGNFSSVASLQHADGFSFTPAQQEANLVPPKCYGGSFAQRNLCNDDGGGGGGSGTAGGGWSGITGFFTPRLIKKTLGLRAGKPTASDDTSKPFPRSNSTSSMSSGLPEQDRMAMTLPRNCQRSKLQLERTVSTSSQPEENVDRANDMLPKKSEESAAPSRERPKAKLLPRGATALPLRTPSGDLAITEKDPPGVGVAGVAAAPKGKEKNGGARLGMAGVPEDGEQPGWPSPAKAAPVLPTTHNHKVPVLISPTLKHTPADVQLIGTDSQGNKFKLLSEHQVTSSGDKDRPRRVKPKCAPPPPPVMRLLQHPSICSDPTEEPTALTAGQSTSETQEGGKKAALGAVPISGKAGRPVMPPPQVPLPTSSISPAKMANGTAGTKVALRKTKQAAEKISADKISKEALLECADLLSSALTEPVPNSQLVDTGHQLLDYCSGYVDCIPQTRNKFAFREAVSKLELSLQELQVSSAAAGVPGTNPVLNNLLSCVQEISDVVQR
Method in brief: (§1)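 Kinase incubated with substrate, test compound and ATP in a final buffer of 25 mM HEPES. Controls were staurosporine for Abl and PI103 for PI3K.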

[3] = molecular target: Phosphatidylinositol 4,5-bisphosphate 3-kinase catalytic subunit alpha isoform (Homo sapiens) (UniProt P42336); assay: Inhibition of PI3Kalpha at 20 uM after 1 hr by luminescence assay; method in brief: as §1
Phosphatidylinositol 4,5-bisphosphate 3-kinase catalytic subunit alpha isoform (Homo sapiens), sequence (P42336 whole entry, canonical isoform): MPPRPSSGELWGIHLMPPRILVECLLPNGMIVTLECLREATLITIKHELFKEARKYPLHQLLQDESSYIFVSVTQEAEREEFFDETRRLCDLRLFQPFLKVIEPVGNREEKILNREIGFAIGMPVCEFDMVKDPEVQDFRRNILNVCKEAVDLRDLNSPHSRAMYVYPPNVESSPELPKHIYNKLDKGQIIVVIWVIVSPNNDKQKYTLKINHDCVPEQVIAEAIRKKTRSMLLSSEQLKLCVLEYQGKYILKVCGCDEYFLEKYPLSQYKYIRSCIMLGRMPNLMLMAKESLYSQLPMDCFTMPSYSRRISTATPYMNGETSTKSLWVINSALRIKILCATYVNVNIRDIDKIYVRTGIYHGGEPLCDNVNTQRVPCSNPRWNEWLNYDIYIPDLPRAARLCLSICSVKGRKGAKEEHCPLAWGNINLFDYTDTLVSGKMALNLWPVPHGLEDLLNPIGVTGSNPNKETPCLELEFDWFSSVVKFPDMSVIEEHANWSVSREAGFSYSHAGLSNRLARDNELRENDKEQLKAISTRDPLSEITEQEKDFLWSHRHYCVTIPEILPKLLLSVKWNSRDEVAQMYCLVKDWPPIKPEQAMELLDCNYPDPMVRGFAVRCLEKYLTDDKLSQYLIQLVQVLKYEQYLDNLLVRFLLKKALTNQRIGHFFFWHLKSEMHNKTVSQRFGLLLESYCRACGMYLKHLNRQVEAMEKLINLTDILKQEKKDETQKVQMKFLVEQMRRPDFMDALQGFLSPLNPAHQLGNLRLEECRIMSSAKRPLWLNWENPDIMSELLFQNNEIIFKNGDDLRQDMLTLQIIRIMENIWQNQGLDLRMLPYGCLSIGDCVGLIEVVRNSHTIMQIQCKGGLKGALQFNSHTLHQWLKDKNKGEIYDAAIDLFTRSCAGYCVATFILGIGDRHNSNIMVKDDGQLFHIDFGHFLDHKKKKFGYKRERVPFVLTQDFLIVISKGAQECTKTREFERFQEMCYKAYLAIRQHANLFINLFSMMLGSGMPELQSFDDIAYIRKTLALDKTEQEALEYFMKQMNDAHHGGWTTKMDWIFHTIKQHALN

K562 [4] = assay: Induction of apoptosis in human K562 cells at 5 uM after 24 hrs by annexin V-FITC/propidium iodide staining by flow cytometry; assay type: functional, cell-based
Method in brief: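 K562 cells were treated for 24 h, then untreated and treated cells were collected by centrifugation and washed twice with ice-cold PBS. Phosphatidylserine surface exposure was measured by Annexin V-FITC binding, with PI staining for membrane integrity. Read-out was flow cytometry.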

SMILES	IC50 (K562 [1]) [µM]	inhibition [2] [%]	inhibition [3] [%]	Activity (K562 [4])
O=C(CN[C@H]1CCN(S(=O)(=O)Cc2ccccc2)C1)N1CCN(Cc2cccc(F)c2)CC1	13.2	–	–	–
CN[C@@H]1C[C@H]2O[C@@](C)([C@@H]1OC)n1c3ccccc3c3c4c(c5c6ccccc6n2c5c31)C(=O)NC4	–	90.2	–	–
Cc1cc(C)c(CN2CCN(C(=O)CN[C@H]3CCN(S(=O)(=O)Cc4ccccc4)C3)CC2)c(C)c1	3.3	1.39	13.5	inactive
O=C(CN[C@H]1CCN(S(=O)(=O)Cc2ccccc2)C1)N1CCN(Cc2ccc(Cl)cc2Cl)CC1	4.3	4.92	16.4	inactive
COc1cc(CN2CCN(C(=O)CN[C@H]3CCN(S(=O)(=O)Cc4ccccc4)C3)CC2)cc(OC)c1OC	93	–	–	–
Cc1ccc(NC(=O)c2ccc(CN3CCN(C)CC3)cc2)cc1Nc1nccc(-c2cccnc2)n1 [IMATINIB]	0.58	–	–	–
Cc1ccccc1CN1CCN(C(=O)CN[C@H]2CCN(S(=O)(=O)Cc3ccccc3)C2)CC1	10.2	–	–	–
COc1cccc(CN2CCN(C(=O)CN[C@H]3CCN(S(=O)(=O)Cc4ccccc4)C3)CC2)c1	60.8	–	–	–
O=C(CN[C@H]1CCN(S(=O)(=O)Cc2ccccc2)C1)N1CCN(Cc2ccccc2F)CC1	12.6	–	–	–
COc1ccc(CN2CCN(C(=O)CN[C@H]3CCN(S(=O)(=O)Cc4ccccc4)C3)CC2)cc1	50.9	–	–	–
O=C(CN[C@H]1CCN(S(=O)(=O)Cc2ccccc2)C1)N1CCN(Cc2ccccc2Cl)CC1	9	–	–	–
O=C(CN[C@H]1CCN(S(=O)(=O)Cc2ccccc2)C1)N1CCN(Cc2c(F)cccc2Cl)CC1	65.8	–	–	–
O=C(CN[C@H]1CCN(S(=O)(=O)Cc2ccccc2)C1)N1CCN(Cc2c(Cl)cccc2Cl)CC1	28.4	–	–	–
COc1cc(CN2CCN(C(=O)CN[C@H]3CCN(S(=O)(=O)Cc4ccccc4)C3)CC2)cc(OC)c1	33.8	–	–	–
O=C(CN[C@H]1CCN(S(=O)(=O)Cc2ccccc2)C1)N1CCN(Cc2ccccc2)CC1	9.5	–	–	–
Oc1cccc(-c2nc(N3CCOCC3)c3oc4ncccc4c3n2)c1	–	–	98.1	–
O=C(CN[C@H]1CCN(S(=O)(=O)Cc2ccccc2)C1)N1CCN(Cc2cccc(C(F)(F)F)c2)CC1	3.6	4.49	12.1	inactive
O=C(CN[C@H]1CCN(S(=O)(=O)Cc2ccccc2)C1)N1CCN(Cc2cccc(Cl)c2)CC1	8.6	–	–	–
O=C(CN[C@H]1CCN(S(=O)(=O)Cc2ccccc2)C1)N1CCN(Cc2ccc(F)cc2)CC1	14.3	–	–	–
O=C(CN[C@H]1CCN(S(=O)(=O)Cc2ccccc2)C1)N1CCN(Cc2ccc(Cl)cc2)CC1	9.2	–	–	–
Cc1ccc(CN2CCN(C(=O)CN[C@H]3CCN(S(=O)(=O)Cc4ccccc4)C3)CC2)cc1	8.2	–	–	–
Cc1cccc(CN2CCN(C(=O)CN[C@H]3CCN(S(=O)(=O)Cc4ccccc4)C3)CC2)c1	11.3	–	–	–
